Measured values reported in the array DNA melting data of Ke et al. (doi:10.1101/2024.01.08.574731).

Experiments:
[1] = folding enthalpy; higher = less favourable; fluorescence melt of hairpins on a sequencing array, two-state fit; details: sodium 0.088 M
In short: (§1)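 Bootstrapped two-state fits yielded melting temperature and folding enthalpy for library hairpins. Cy3 fluorescence, with annealed Cy3 and quencher oligos, was imaged on a sequenced MiSeq flow cell in 50 mM Na-HEPES pH 8.0, 25 mM NaCl in 2.5 °C steps up to 60 °C, and normalised to pre-quench Cy3 and to control constructs. Four replicates were combined by inverse variance, and fitted temperatures were raised by 9.35 °C to match UV melts.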

[2] = melting temperature; fluorescence melt of hairpins on a sequencing array, two-state fit, raised by 9.35 °C to match UV melts; details: sodium 0.088 M
In short: as §1

Sequence | folding enthalpy [1] [kcal/mol] | Tm [2] [°C]
GCCCTCGCGAAAGCGGGC (((..(((....)))))) | -14.2 | 59.6
GCCCTGCGAAAGCAGCGC ((.((((....)))).)) | -17.5 | 56.2
GCCCTGCGAAAGCATCGC ((..(((....)))..)) | -7.06 | 33.6
GCCCTGCGAAAGCGAGGC (((..((....))..))) | -11.5 | 54.2
GCCCTGCGAAAGCTGCGC ((.(.((....)).).)) | -16.9 | 40.2
GCCCTGGGAAACCAGGAC (.(((((....))))).) | -13.7 | 48.6
GCCCTGGGAAACTGGGGC ((((..(....)..)))) | -38 | 51.5
GCCCTTACGAAAGTAGGC (((..(((....)))))) | -20.6 | 39.1
GCCCTTGGAAACAAGGAC (.(((((....))))).) | -17.5 | 40.1
GCCGAAACGAAAGTTGGC (((..(((....)))))) | -22.3 | 48
GCCGAAGGAAACTTTGGC (((.(((....))).))) | -39.5 | 51
GCCGACCCGAAAGGGGGC (((..(((....)))))) | -18.4 | 55.7
GCCGACGAAAGTCAAGGC ((((((....)))..))) | -31.1 | 55.1
GCCGACGAAAGTCACGGC ((((((....)))..))) | -26.8 | 53.1
GCCGACGAAAGTCGCGGC ((((((....)))..))) | -14.3 | 59.2
GCCGACGAAAGTCTGGGC ((((((....)))..))) | -27.6 | 54.6
GCCGACGGAAACGCCGAC (.((.((....)).)).) | -16.7 | 36.4
GCCGACGGAAACGCCGGC ((((.((....)).)))) | -38.7 | 63
GCCGACGGAAACGTCGAC (.(((((....))))).) | -14.9 | 55.4
GCCGAGCGAAAGCACCGC ((.(.((....)).).)) | -14.1 | 38.5
GCCGAGCGAAAGCACTGC ((.(.((....)).).)) | -18.8 | 36.4
GCCGAGCGAAAGCGCCGC ((.(.((....)).).)) | -12 | 41.9
GCCGAGCGAAAGCTATGC ((..(((....)))..)) | -12.5 | 38.8

Sequence | folding enthalpy [1] [kcal/mol] | Tm [2] [°C]
GCCGAGGGAAACCTCGAC (.(((((....))))).) | -14.1 | 49.5
GCCGATACGAAAGTAGGC (((..(((....)))))) | -33 | 49.3
GCCGATCGAAAGATAGGC (((.(((....))).))) | -41 | 61
GCCGATCGAAAGATGGC (((.(((....)))))) | -26.7 | 54.5
GCCGATCGAAAGATGGGC (((.(((....))).))) | -40.4 | 55.9
GCCGATCGAAAGATTGGC (((.(((....))).))) | -45.5 | 61.1
GCCGATTCGAAAGAAGGC (((..(((....)))))) | -28.9 | 43.2
GCCGCCGAAAGGCACGGC ((((((....)))..))) | -16.7 | 62.6
GCCGCCGAAAGGCTCGGC ((((((....)))..))) | -17.6 | 56.7
GCCGCCGGAAACGACGGC ((((.((....)).)))) | -33.7 | 67
GCCGCCGGAAACGGCAGC ((.((((....)))).)) | -15.9 | 59.1
GCCGCCGGAAACGGCGAC (.(((((....))))).) | -10.6 | 60.9
GCCGCCTCGAAAGAGGGC (((..(((....)))))) | -8.74 | 51.1
GCCGCGACGAAAGTCGGC (((..(((....)))))) | -9.47 | 62.4
GCCGCGCCGAAAGGCGGC (((..(((....)))))) | -9.11 | 67.6
GCCGCGCGAAAGCCCAGC ((.(.((....)).).)) | -12.7 | 29.9
GCCGCGCGAAAGCCTGGC (((..((....))..))) | -17.5 | 53.8
GCCGCGCGAAAGCGCTGC ((.((((....)))).)) | -16.6 | 61.5
GCCGCGCGAAAGCTAGGC (((..((....))..))) | -28.2 | 62.5
GCCGCGGGAAACCGCAGC ((.((((....)))).)) | -16.9 | 59.3
GCCGCGTCGAAAGACGGC (((..(((....)))))) | -9.58 | 56.9
GCCGCTACGAAAGTAGGC (((..(((....)))))) | -18 | 51
